The record followed here is ChEMBL document CHEMBL4354873, “Rationally Designed Small-Molecule Inhibitors Targeting an Unconventional Pocket on the TLR8 Protein-Protein Interface” (J Med Chem, 2020).

Molecules are shown by their SMILES. The source made the active and inactive calls. The calls are words filed in the database; no cut-off is given here.

Data set [1] can be described thus: Cytotoxicity against HEK-Blue cells expressing human TLR8 assessed as reduction in cell viability up to 100 uM measured after 24 hrs by CCK8 assay. Format: cell-based. In short, it runs like this:
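CCK-8 viability: compounds incubated 24 h at 37 °C with HEK-Blue TLR8 cells (4 × 10⁴ cells/well) or PBMCs (3 × 10⁶ cells/mL). CCK-8 was added at 1:10 for up to 2 h, then absorbance read at 450 nm. Values normalized to untreated cells as 100% survival.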

Data set [2] addresses T1, Toll-like receptor 9 (Homo sapiens) (UniProt Q9NR96).
T1 sequence (whole entry): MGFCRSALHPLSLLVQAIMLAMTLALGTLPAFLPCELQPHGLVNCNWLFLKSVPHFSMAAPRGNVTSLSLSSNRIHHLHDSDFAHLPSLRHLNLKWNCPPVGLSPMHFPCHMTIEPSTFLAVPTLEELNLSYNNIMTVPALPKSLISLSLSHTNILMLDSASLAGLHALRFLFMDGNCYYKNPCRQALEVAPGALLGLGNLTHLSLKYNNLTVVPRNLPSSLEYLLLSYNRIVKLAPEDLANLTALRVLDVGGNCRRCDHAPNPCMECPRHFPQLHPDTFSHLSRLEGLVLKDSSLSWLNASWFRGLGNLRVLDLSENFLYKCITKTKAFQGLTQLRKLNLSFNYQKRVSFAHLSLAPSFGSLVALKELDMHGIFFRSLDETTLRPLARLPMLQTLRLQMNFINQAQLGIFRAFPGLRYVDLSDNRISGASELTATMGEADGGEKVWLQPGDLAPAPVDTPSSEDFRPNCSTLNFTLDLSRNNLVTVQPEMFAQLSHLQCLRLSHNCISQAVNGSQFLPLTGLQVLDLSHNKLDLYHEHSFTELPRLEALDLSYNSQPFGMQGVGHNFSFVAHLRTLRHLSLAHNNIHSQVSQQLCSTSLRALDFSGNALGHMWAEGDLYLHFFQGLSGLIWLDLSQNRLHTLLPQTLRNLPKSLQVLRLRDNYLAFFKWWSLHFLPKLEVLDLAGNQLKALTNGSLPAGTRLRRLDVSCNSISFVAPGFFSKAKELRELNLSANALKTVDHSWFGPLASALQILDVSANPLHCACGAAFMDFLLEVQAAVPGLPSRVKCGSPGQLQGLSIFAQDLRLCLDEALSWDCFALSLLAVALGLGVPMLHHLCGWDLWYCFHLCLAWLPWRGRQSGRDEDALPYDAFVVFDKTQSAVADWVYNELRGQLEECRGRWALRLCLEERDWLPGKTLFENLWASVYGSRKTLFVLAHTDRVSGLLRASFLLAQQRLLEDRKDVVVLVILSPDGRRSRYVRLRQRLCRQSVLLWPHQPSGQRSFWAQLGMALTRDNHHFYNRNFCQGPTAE
The data set can be described thus: Inhibition of human TLR9 expressed in HEK-Blue cells assessed as inhibition of ODN2006-induced NF-kappaB activation at 20 uM measured after 24 hrs by quanti-blue based SEAP reporter gene assay. Format: cell-based. In short, it runs like this: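 HEK-Blue SEAP format: 4 × 10⁴ cells/well in DMEM with ligand plus compound, 24 h at 37 °C. Supernatant mixed with QUANTI-Blue up to 1 h, then A620 read. Ligands: Pam3CSK4 100 ng/mL (TLR1/2), Pam2CSK4 100 ng/mL (TLR2/6), poly(I:C) 5 µg/mL (TLR3), LPS 20 ng/mL (TLR4), flagellin 50 ng/mL (TLR5), R848 1 µg/mL (TLR7), R848 2 µg/mL (TLR8), ODN2006 0.5 µM (TLR9). Mean ± s.d.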

Data set [3] concerns the target T2, Toll-like receptor 7 (Homo sapiens) (UniProt Q9NYK1).
T2 sequence (whole entry): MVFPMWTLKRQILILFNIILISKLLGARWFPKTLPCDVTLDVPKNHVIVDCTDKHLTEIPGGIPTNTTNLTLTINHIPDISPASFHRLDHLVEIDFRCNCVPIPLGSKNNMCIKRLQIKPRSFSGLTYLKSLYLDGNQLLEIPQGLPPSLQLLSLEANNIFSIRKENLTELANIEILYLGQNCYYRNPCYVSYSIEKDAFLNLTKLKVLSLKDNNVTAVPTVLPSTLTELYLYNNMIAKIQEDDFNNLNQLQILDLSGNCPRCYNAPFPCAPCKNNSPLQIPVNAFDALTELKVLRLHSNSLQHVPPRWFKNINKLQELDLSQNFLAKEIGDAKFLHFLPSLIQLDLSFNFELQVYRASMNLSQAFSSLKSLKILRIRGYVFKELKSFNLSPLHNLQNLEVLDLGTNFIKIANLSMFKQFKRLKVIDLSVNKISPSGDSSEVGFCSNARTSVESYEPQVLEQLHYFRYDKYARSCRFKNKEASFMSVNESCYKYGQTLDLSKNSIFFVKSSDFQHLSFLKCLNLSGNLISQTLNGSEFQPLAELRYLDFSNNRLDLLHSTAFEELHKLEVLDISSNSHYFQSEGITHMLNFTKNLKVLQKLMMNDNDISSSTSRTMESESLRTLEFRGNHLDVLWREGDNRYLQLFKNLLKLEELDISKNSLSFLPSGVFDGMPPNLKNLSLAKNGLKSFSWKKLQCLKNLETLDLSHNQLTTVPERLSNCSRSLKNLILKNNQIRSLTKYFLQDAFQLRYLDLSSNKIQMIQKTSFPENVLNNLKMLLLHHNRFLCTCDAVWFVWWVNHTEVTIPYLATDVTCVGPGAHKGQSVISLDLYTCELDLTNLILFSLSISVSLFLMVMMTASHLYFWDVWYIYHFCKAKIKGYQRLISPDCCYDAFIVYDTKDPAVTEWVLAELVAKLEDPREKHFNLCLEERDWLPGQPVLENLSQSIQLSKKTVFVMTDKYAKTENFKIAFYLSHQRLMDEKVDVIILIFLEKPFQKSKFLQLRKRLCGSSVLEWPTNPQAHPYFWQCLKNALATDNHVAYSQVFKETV
The data set can be described thus: Effect on TLR7-mediated signaling in human PBMC assessed as change in basal TNFalpha secretion up to 20 uM measured after 24 hrs by ELISA.

Regarding `CSc1nnc(CCCO)n1-c1cc(C)c(C)c(C)c1`, the Activity result in data set [1] was “Non-Toxic”. For the same compound, the inhibition entry in data set [2] was “inactive”. The result in data set [3] was inactive.
